According to ChEMBL document CHEMBL4033721, “Design, synthesis and evaluation of indole-2-carboxamides with pan anti-mycobacterial activity” (Bioorg Med Chem, 2017):
Converted amounts (≈) assume the structure as drawn.

Experiments:
[1] = Antimycobacterial activity against Mycobacterium massiliense isolate CRM0019 after 8 days by resazurin microtiter based colorimetric assay; format: functional, Mycobacterium abscessus subsp. massiliense; details: Mycobacteroides abscessus, isolate CRM0019, 192 h
Summary of the method: (§1)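 Resazurin microtiter plate MIC, read by visual scan for growth, in Mueller Hinton II broth. Strains include clinical isolates of M. abscessus complex, M. chelonae, M. avium, M. intracellulare, M. xenopi, P. aeruginosa PAO-1 and S. aureus ATCC 25923.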

[2] = test system: Mycobacterium avium; experiment: Antimycobacterial activity against Mycobacterium avium isolate 104 after 8 days by resazurin microtiter based colorimetric assay; format: functional; details: isolate 104, 192 h
Summary of the method: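 M. avium 104 MICs were read by resazurin microtiter colorimetric assay in 96-well plates, with growth scored visually, in Mueller Hinton II medium.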

[3] = Antimycobacterial activity against Mycobacterium bolletii ATCC 14472 after 8 days by resazurin microtiter based colorimetric assay; format: functional; details: Mycobacteroides abscessus, ATCC 14472, 192 h; summary of the method: as §1
[4] = test system: Mycobacteroides chelonae; experiment: Antimycobacterial activity against Mycobacterium chelonae ATCC 35752 after 8 days by resazurin microtiter based colorimetric assay; format: functional; details: ATCC 35752, 192 h; summary of the method: as §1
[5] = test system: Mycobacterium xenopi; experiment: Antimycobacterial activity against wild type Mycobacterium xenopi isolate 4042 after 8 days by resazurin microtiter based colorimetric assay; format: functional; details: isolate 4042, 192 h; summary of the method: as §1
[6] = Antimycobacterial activity against Mycobacterium massiliense isolate CIP108297 after 8 days by resazurin microtiter based colorimetric assay; format: functional, Mycobacterium abscessus subsp. massiliense; details: Mycobacteroides abscessus, isolate CIP108297, 192 h; summary of the method: as §1
[7] = test system: Mycobacteroides abscessus; experiment: Antimycobacterial activity against Mycobacterium abscessus isolate DCI 21 after 8 days by resazurin microtiter based colorimetric assay; format: functional; details: isolate DCI 21, 192 h; summary of the method: as §1
[8] = test system: Mycobacteroides abscessus; experiment: Antimycobacterial activity against Mycobacterium abscessus ATCC 19977 after 8 days by resazurin microtiter based colorimetric assay; format: functional; details: ATCC 19977, 192 h; summary of the method: as §1
[9] = test system: Mycobacterium tuberculosis; experiment: Antimycobacterial activity against Mycobacterium tuberculosis H37Rv MC2-6206 after 8 days by resazurin microtiter based colorimetric assay; format: functional; details: H37Rv MC2-6206, 192 h
Summary of the method: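 MIC was measured by resazurin microtiter colorimetric assay with visual growth scoring. Medium was 7H9-ADC–0.05% tyloxapol with 0.2% casaminoacids, 48 µg/ml pantothenate and 50 µg/ml L-leucine.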

[10] = test system: Mycobacterium avium-intracellulare; experiment: Antimycobacterial activity against Mycobacterium avium-intracellulare isolate 1956 after 8 days by resazurin microtiter based colorimetric assay; format: functional; details: isolate 1956, 192 h; summary of the method: as §1
[11] = test system: Mycolicibacterium smegmatis; experiment: Antimycobacterial activity against Mycobacterium smegmatis isolate MC2 155 after 8 days by resazurin microtiter based colorimetric assay; format: functional; details: str. MC2 155, 192 h
[12] = test system: Pseudomonas aeruginosa; experiment: Antibacterial activity against Pseudomonas aeruginosa PAO1 after 8 days by resazurin microtiter based colorimetric assay; format: functional; details: PAO1, 192 h; summary of the method: as §1
[13] = test system: Mycobacteroides abscessus; experiment: Bactericidal activity against Mycobacterium abscessus after 8 days by resazurin microtiter based colorimetric assay; format: functional
Summary of the method: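 MBC90 found by subculturing from the MIC wells onto 7H11 agar. Value is the lowest concentration cutting CFU by 90% versus the inoculum.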

[14] = test system: Staphylococcus aureus; experiment: Antibacterial activity against Staphylococcus aureus ATCC 25923 after 8 days by resazurin microtiter based colorimetric assay; format: functional; details: ATCC 25923, 192 h; summary of the method: as §1

| Compound | MIC [1] [µg/mL] | MIC [2] [µg/mL] | MIC [3] [µg/mL] | MIC [4] [µg/mL] | MIC [5] [µg/mL] | MIC [6] [µg/mL] | MIC [7] [µg/mL] | MIC [8] [µg/mL] | MIC [9] [µg/mL] | MIC [10] [µg/mL] | MIC [11] [µg/mL] | MIC [12] [µg/mL] | MBC90 [13] [µg/mL] | MIC [14] [µg/mL] |
| --- | --- | --- | --- | --- | --- | --- | --- | --- | --- | --- | --- | --- | --- | --- |
| CCC12CC3CC(C1)CC(NC(=O)c1cc4ccccc4[nH]1)(C3)C2 | > 32 | > 32 | > 32 | > 32 | 1 to 2 (≈ 3.1 to 6.2 µM) | > 32 | > 32 | > 32 | 1.25 (≈ 3.88 µM) | > 32 | > 20 |  |  |  |
| Cc1cc(C)c2cc(C(=O)NC3CCCCCC3)[nH]c2c1 | ≤ 0.06 | 2 (≈ 7.03 µM) | ≤ 0.06 | ≤ 0.06 | 0.06 to 0.12 (≈ 0.211 to 0.422 µM) | ≤ 0.06 | ≤ 0.06 | ≤ 0.06 | 0.08 (≈ 0.281 µM) | 4 (≈ 14.1 µM) | 0.625 (≈ 2.2 µM) | > 160 | 0.015 (≈ 0.0527 µM) | > 160 |
| O=C(NCc1cccc(Cl)c1)c1cc2ccccc2[nH]1 | > 32 |  | > 32 | > 32 |  | > 32 | > 32 | > 32 | > 5 |  | > 20 |  |  |  |
| Cc1cc(C)c2cc(C(=O)NCC34CC5CC(CC(C5)C3)C4)[nH]c2c1 | > 32 | > 32 | > 32 | > 32 | 1 (≈ 2.97 µM) | > 32 | > 32 | > 32 | 0.16 (≈ 0.476 µM) | > 32 | > 20 |  |  |  |
| CCCCCCCNC(=O)c1cc2ccccc2[nH]1 | > 32 |  | > 32 | > 32 |  | > 32 | > 32 | > 32 | > 10 |  | > 25 |  |  |  |
| Cc1cc(C)c2cc(C(=O)NCc3cccc(Cl)c3)[nH]c2c1 | > 32 |  | > 32 | > 32 |  | > 32 | > 32 | > 32 | > 5 |  | > 20 |  |  |  |
| O=C(NC1C2CC3CC(C2)CC1C3)c1cc2ccccc2[nH]1 (stereo unspecified) | 32 (≈ 109 µM) | > 32 | 32 (≈ 109 µM) | > 32 | 2 (≈ 6.79 µM) | > 32 | > 32 | > 32 | 0.39 (≈ 1.32 µM) | > 32 | > 25 |  |  |  |
| C[C@H]1CC[C@H](NC(=O)c2cc3ccccc3[nH]2)CC1 | > 32 |  | > 32 | > 32 |  | > 32 | > 32 | > 32 | > 10 |  | > 25 |  |  |  |
| CCCCCCCCNC(=O)c1cc2ccccc2[nH]1 | > 32 |  | > 32 | > 32 |  | > 32 | > 32 | > 32 | > 10 |  | > 25 |  |  |  |
| O=C(NC1CCCCC1)c1cc2ccccc2[nH]1 | > 32 |  | > 32 | > 32 |  | > 32 | > 32 | > 32 | > 10 |  | > 25 |  |  |  |
| CCC12CC3CC(C1)CC(NC(=O)c1cc4c(C)cc(C)cc4[nH]1)(C3)C2 | > 32 | > 32 | > 32 | > 32 | > 32 | > 32 | > 32 | > 32 | 0.039 (≈ 0.111 µM) | > 32 | > 20 |  |  |  |
| Cc1cc(C)c2cc(C(=O)NC3CCC(C)CC3)[nH]c2c1 (mixture of isomers) | ≤ 0.06 | > 32 | ≤ 0.06 | ≤ 0.06 | 0.5 to 1 | ≤ 0.06 | ≤ 0.06 | ≤ 0.06 | 0.31 | > 32 | > 20 | > 160 | 0.03 | > 160 |
| Cc1cc(C)c2cc(C(=O)NC3CCCCC3)[nH]c2c1 | 0.25 (≈ 0.925 µM) | > 32 | 0.25 (≈ 0.925 µM) | 0.25 (≈ 0.925 µM) | 1 to 2 (≈ 3.7 to 7.4 µM) | 0.25 (≈ 0.925 µM) | 0.25 (≈ 0.925 µM) | 0.5 (≈ 1.85 µM) | 0.625 (≈ 2.31 µM) | > 32 | 2.5 (≈ 9.25 µM) |  |  |  |
